Test results from ChEMBL document CHEMBL1154310, “Stereoselective synthesis and antimicrobial activity of benzofuran-based (1E)-1-(piperidin-1-yl)-N2-arylamidrazones” (2009).
Values after ≈ are worked out from the molar mass of the structure shown. Active and inactive are the calls of the source. The rule behind the calls is not given here.

Legend:
[1] = tested on: Aspergillus fumigatus; experiment: Ratio of compound to grisofulvin activity against Aspergillus fumigatus at 5 mg/ml after 24 to 48 hrs by agar diffusion technique; type: functional
[2] = tested on: Syncephalastrum racemosum; experiment: Ratio of compound to grisofulvin activity against Syncephalastrum racemosum at 5 mg/ml after 24 to 48 hrs by agar diffusion technique; type: functional
[3] = tested on: Candida albicans; experiment: Antifungal activity against Candida albicans at 5 mg/ml after 24 to 48 hrs by agar diffusion technique; type: functional; conditions: read-out: IZ
Outline: (§1)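 Clinical fungal or yeast isolates were seeded on malt extract agar (pH 5.4). 1 cm holes received 100 of test solution at 5 mg/ml in DMSO, with DMSO control holes and griseofulvin as the standard. Plates sat 1 h at 4 °C, then were incubated at 28 °C. Zone diameters were measured at 24–48 h.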

[4] = tested on: Candida albicans; experiment: Ratio of compound to grisofulvin activity against Candida albicans at 5 mg/ml after 24 to 48 hrs by agar diffusion technique; type: functional
[5] = tested on: Geotrichum candidum; experiment: Ratio of compound to grisofulvin activity against Geotrichum candidum at 5 mg/ml after 24 to 48 hrs by agar diffusion technique; type: functional
[6] = tested on: Staphylococcus aureus; experiment: Ratio of compound to amoxicilline activity against Staphylococcus aureus at 5 mg/ml after 24 to 48 hrs by agar diffusion technique; type: functional
[7] = tested on: Bacillus subtilis; experiment: Ratio of compound to amoxicilline activity against Bacillus subtilis at 5 mg/ml after 24 to 48 hrs by agar diffusion technique; type: functional
[8] = tested on: Escherichia coli; experiment: Ratio of compound to amoxicilline activity against Escherichia coli at 5 mg/ml after 24 to 48 hrs by agar diffusion technique; type: functional
[9] = tested on: Pseudomonas aeruginosa; experiment: Ratio of compound to amoxicilline activity against Pseudomonas aeruginosa at 5 mg/ml after 24 to 48 hrs by agar diffusion technique; type: functional
[10] = tested on: Aspergillus fumigatus; experiment: Antifungal activity against Aspergillus fumigatus at 5 mg/ml after 24 to 48 hrs by agar diffusion technique; type: functional; conditions: read-out: IZ; outline: as §1
[11] = tested on: Geotrichum candidum; experiment: Antifungal activity against Geotrichum candidum at 5 mg/ml after 24 to 48 hrs by agar diffusion technique; type: functional; conditions: read-out: IZ; outline: as §1
[12] = tested on: Staphylococcus aureus; experiment: Antibacterial activity against Staphylococcus aureus at 5 mg/ml after 24 to 48 hrs by agar diffusion technique; type: functional; conditions: read-out: IZ
Outline: (§2)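 Hole-plate diffusion on nutrient agar (pH 6.2) seeded with clinical bacterial isolates. 1 cm wells were filled with 100 of a 5 mg/ml DMSO solution, with DMSO-only control wells and amoxicilline as the reference. Plates were held at 4 °C for 1 h, then incubated at 37 °C. Inhibition zone diameter was read after 24–48 h.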

[13] = tested on: Bacillus subtilis; experiment: Antibacterial activity against Bacillus subtilis at 5 mg/ml after 24 to 48 hrs by agar diffusion technique; type: functional; conditions: read-out: IZ; outline: as §2
[14] = tested on: Escherichia coli; experiment: Antibacterial activity against Escherichia coli at 5 mg/ml after 24 to 48 hrs by agar diffusion technique; type: functional; conditions: read-out: IZ; outline: as §2
[15] = tested on: Pseudomonas aeruginosa; experiment: Antibacterial activity against Pseudomonas aeruginosa at 5 mg/ml after 24 to 48 hrs by agar diffusion technique; type: functional; conditions: read-out: IZ; outline: as §2
[16] = tested on: Aspergillus fumigatus; experiment: Antifungal activity against Aspergillus fumigatus after 24 to 48 hrs by serial dilution technique; type: functional
Outline: (§3)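 MIC by serial dilution: DMSO solutions started at a maximum of 500 and were diluted twofold in succession. Each dilution was inoculated with the test organism, and inhibition zones were measured by agar diffusion.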

[17] = tested on: Candida albicans; experiment: Antifungal activity against Candida albicans after 24 to 48 hrs by serial dilution technique; type: functional; outline: as §3
[18] = tested on: Candida albicans; experiment: Antifungal activity against Candida albicans assessed as occurrence of cellular aggregation by microscopy; type: functional, organism-based
Outline: (§4)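 Agar cultures exposed to 100 of compound were examined directly by phase-contrast or bright-field microscopy with video-camera image analysis, at ×400 for multicellular and ×1000 for unicellular fungi.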

[19] = tested on: Syncephalastrum racemosum; experiment: Antifungal activity against Syncephalastrum racemosum at 5 mg/ml after 24 to 48 hrs by agar diffusion technique; type: functional; conditions: read-out: IZ; outline: as §1
[20] = tested on: Staphylococcus aureus; experiment: Antibacterial activity against Staphylococcus aureus after 24 to 48 hrs by serial dilution technique; type: functional; outline: as §3
[21] = tested on: Aspergillus fumigatus; experiment: Antifungal activity against Aspergillus fumigatus assessed as reduction in size of all morphological features by microscopy; type: functional, organism-based; outline: as §4
[22] = tested on: Aspergillus fumigatus; experiment: Antifungal activity against Aspergillus fumigatus assessed as appearance of chlamydospore at 100 uL by microscopy; type: functional, organism-based; outline: as §4
[23] = tested on: Candida albicans; experiment: Antifungal activity against Candida albicans assessed as appearance of elongated and swollen cells at 100 uL by microscopy; type: functional, organism-based; outline: as §4
[24] = tested on: Aspergillus fumigatus; experiment: Antifungal activity against Aspergillus fumigatus assessed as shrinking of cell membrane by transmission electron microscopy; type: functional, organism-based
Outline: (§5)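 Treated A. fumigatus and C. albicans were fixed, dehydrated and stained. Ultrastructure was then examined by transmission electron microscopy at 80 kV and 25,000 magnification.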

[25] = tested on: Candida albicans; experiment: Antifungal activity against Candida albicans assessed as shrinking of cell membrane by transmission electron microscopy; type: functional, organism-based; outline: as §5
[26] = tested on: Aspergillus fumigatus; experiment: Antifungal activity against Aspergillus fumigatus assessed as distortion of cellular sub-organs by transmission electron microscopy; type: functional, organism-based; outline: as §5
[27] = tested on: Candida albicans; experiment: Antifungal activity against Candida albicans assessed as distortion of cellular sub-organs by transmission electron microscopy; type: functional, organism-based; outline: as §5
[28] = tested on: Aspergillus fumigatus; experiment: Antifungal activity against Aspergillus fumigatus assessed as aggregation of lysed mitochondria by transmission electron microscopy; type: functional, organism-based; outline: as §5
[29] = tested on: Candida albicans; experiment: Antifungal activity against Candida albicans assessed as aggregation of lysed mitochondria by transmission electron microscopy; type: functional, organism-based; outline: as §5
[30] = tested on: Aspergillus fumigatus; experiment: Antifungal activity against Aspergillus fumigatus assessed as increase in thickness of hyphal cell wall and cell membrane by transmission electron microscopy; type: functional, organism-based; outline: as §5
[31] = tested on: Candida albicans; experiment: Antifungal activity against Candida albicans assessed as increase in thickness of hyphal cell wall and cell membrane by transmission electron microscopy; type: functional, organism-based; outline: as §5

SMILES | Ratio [1] | Ratio [2] | zone of inhibition at 5000 µg/mL [3] | Ratio [4] | Ratio [5] | Ratio [6] | Ratio [7] | Ratio [8] | Ratio [9] | zone of inhibition at 5000 µg/mL [10] | zone of inhibition at 5000 µg/mL [12] | zone of inhibition at 5000 µg/mL [13] | zone of inhibition at 5000 µg/mL [14] | zone of inhibition at 5000 µg/mL [19] | further results
CC(=N\NC(=O)c1oc2ccccc2c1C)/C(Cl)=N/Nc1ccccc1 | 0 | 0 | 6 mm | 0.6 | 0 | 0 | 0 | 0 | 0 | – | – | – | – | – | –
CC(=N\NC(=O)c1oc2ccccc2c1C)/C(Cl)=N/Nc1ccc([N+](=O)[O-])cc1 | 0.56 | 0 | 12 mm | 1.2 | 0.5 | 0.4 | 0.25 | 0.36 | 0.25 | 14 mm | 12 mm | 6 mm | 10 mm | – | zone of inhibition at 5000 µg/mL [11]: 5 mm; zone of inhibition at 5000 µg/mL [15]: 5 mm
COc1ccc(N/N=C(Cl)/C(C)=N/NC(=O)c2oc3ccccc3c2C)cc1 | 0 | 0 | 10 mm | 1 | 0 | 0 | 0 | 0 | 0 | – | – | – | – | – | –
CC(=N\NC(=O)c1oc2ccccc2c1C)/C(Cl)=N/Nc1ccc(C)cc1 | 0 | 0 | 6 mm | 0.6 | 0 | 0 | 0.29 | 0 | 0 | – | – | 7 mm | – | – | –
COC1=CC(=O)C[C@@H](C)[C@]12Oc1c(Cl)c(OC)cc(OC)c1C2=O [GRISEOFULVIN] | – | – | – | – | – | – | – | – | – | – | – | – | – | – | MIC [16]: 50 µg/mL (≈ 142 µM); MIC [17]: 75 µg/mL (≈ 213 µM); Activity [18]: Active
CC(=N\NC(=O)c1oc2ccccc2c1C)/C(=N/Nc1ccc([N+](=O)[O-])cc1)S(=O)(=O)c1ccccc1 | 0 | 0 | 15 mm | 1.5 | 0 | 0.27 | 0.42 | 0.21 | 0 | – | 8 mm | 10 mm | 6 mm | – | –
Cc1c(C(=O)N/N=C(/C=C/c2ccccc2)C(=N/Nc2ccc([N+](=O)[O-])cc2)\N2CCCCC2)oc2ccccc12 | 0 | 1.1 | 17 mm | 1.7 | 0 | 0 | 0 | 0.29 | 0 | – | – | – | 8 mm | 21 mm | –
CC(=N\NC(=O)c1oc2ccccc2c1C)/C(=N/Nc1ccccc1)N1CCCCC1 | 1.12 | 0.84 | 14 mm | 1.4 | 0 | 0.5 | 0 | 0.61 | 0 | 28 mm | 15 mm | – | 17 mm | 16 mm | –
CC(=N\NC(=O)c1oc2ccccc2c1C)/C(=N/Nc1ccc([N+](=O)[O-])cc1)N1CCCCC1 | 1.28 | 1.16 | 18 mm | 1.8 | 1.2 | 0.87 | 0.83 | 0.71 | 0.35 | 32 mm | 26 mm | 20 mm | 20 mm | 22 mm | zone of inhibition at 5000 µg/mL [11]: 12 mm; zone of inhibition at 5000 µg/mL [15]: 7 mm; MIC [16]: 25 µg/mL (≈ 54.1 µM); MIC [17]: 75 µg/mL (≈ 162 µM); MIC [20]: 75 µg/mL (≈ 162 µM); Activity [21]: Active; Activity [22]: Active; Activity [23]: Active; Activity [24]: Active; Activity [25]: Active; Activity [26]: Active; Activity [27]: Active; Activity [28]: Active; Activity [29]: Active; Activity [30]: Active; Activity [31]: Active
Cc1c(C(=O)N/N=C(/C=C/c2ccccc2)C(=N/Nc2ccccc2)\N2CCCCC2)oc2ccccc12 | 0.84 | 1 | 15 mm | 1.5 | 0 | 0.53 | 0.63 | 0.5 | 0 | 21 mm | 16 mm | 15 mm | 14 mm | 19 mm | –
Cc1c(C(=O)N/N=C(/C=C/c2ccc(Cl)cc2)C(=N/Nc2ccc(Br)cc2)\N2CCCCC2)oc2ccccc12 | 0 | 1.05 | 14 mm | 1.4 | 0 | 0.33 | 0.67 | 0.36 | 0 | – | 10 mm | 16 mm | 10 mm | 20 mm | –
CC1(C)S[C@@H]2[C@H](NC(=O)[C@H](N)c3ccc(O)cc3)C(=O)N2[C@H]1C(=O)O [AMOXICILLIN] | 1 | 1 | 10 mm | 1 | 1 | 1 | 1 | 1 | 1 | 25 mm | 30 mm | 24 mm | 28 mm | 19 mm | zone of inhibition at 5000 µg/mL [11]: 10 mm; zone of inhibition at 5000 µg/mL [15]: 20 mm; MIC [20]: 50 µg/mL (≈ 137 µM)
C/C=N/NC(=O)c1oc2ccccc2c1C | 0 | 0 | 8 mm | 0.8 | 0 | 0.53 | 0 | 0.71 | 0 | – | 16 mm | – | 20 mm | – | –
CC(=N\NC(=O)c1oc2ccccc2c1C)/C(Cl)=N/Nc1ccc(Br)cc1 | 0 | 0.26 | 10 mm | 1 | 0 | 0 | 0.38 | 0 | 0 | – | – | 9 mm | – | 5 mm | –
CC(=N\NC(=O)c1oc2ccccc2c1C)/C(=N/Nc1ccc([N+](=O)[O-])cc1)NO | 0 | 1.05 | 9 mm | 0.9 | 0 | 0 | 0 | 0 | 0 | – | – | – | – | 20 mm | –
Cc1c(C(=O)N/N=C/C=C/c2ccccc2)oc2ccccc12 | 0 | 0 | 5 mm | 0.5 | 0 | 0 | 0.33 | 0 | 0 | – | – | 8 mm | – | – | –
